Bioassay records: PubChem, several laboratories
HUVEC prolif 384 = blocks proliferation of human endothelial cells | HUVEC proliferation, CellTiter-Glo luminescence, 72 h; hits give low values | viability, % at 10 µM (by protocol) | actives 1.1% (n = 86,000) | AID 648;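 active means viability at or below 30%; inactive means viability above 30%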;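 further: 100% = median luminescence of DMSO-only cell control wells on each plate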
H69AR growth 86K = growth inhibitors of human H69AR lung tumor cells. AID 598. viability, % at 10 µM. actives 6% (n = 85,000). H69AR lung tumor viability, ATP luminescence, 72 h; hits give low values;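 active means viability at or below 40%; inactive means viability above 40%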;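 further: multidrug resistant small cell line overexpressing MRP-1 efflux transporter; 100% = mean luminescence of untreated control wells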
HCT116 PTEN-null = suppresses growth of cells with PTEN deletion | HCT116 PTEN-null viability, CellTiter-Glo, 60 h; hits give low values | viability, % at 10 µM | actives 1.2% (n = 140,000);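 active means viability at or below a set limit, 4 SD under the median of all tested compounds, cut at about 3.7% in these data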;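 further: PTEN knockout HCT116 line with beta catenin targeted HCT116 as companion control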
Lung fibro prol = blocks proliferation of human lung fibroblasts; LL 47 human lung fibroblast viability, ATP luminescence; hits give low values; viability, % at 10 µM; actives 1.1% (n = 85,000); AID 719;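 active means viability at or below 50% in the single dose screen; inactive means viability above 50%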;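 further: compound exposure lasted 72 h before the ATP readout; 100% = median luminescence of untreated cell-only wells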
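Material: human lung fibroblast line LL 47, low passage; Evaluation: viability percentage against median untreated-cell control; Buffer or medium: 15% FBS in IMEM; Incubation: 72 h compound exposure at 37 °C after overnight plating; Dosing: 0.1% DMSO in all compound wells; Measured by: CellTiter-Glo luminescence.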
Cav32 inh = human Cav3.2 channel inhibition, primary screen. Cav3.2-expressing cells, Fluo-4 calcium fluorescence FDSS; hits give low values. B-score at 10 µM. actives 4% (n = 100,000). AID 449739;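 active means single-dose well whose peak fluorescence ratio is a statistical outlier from its plate by either plate-standardised score or position-corrected B-score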
bCat KO growth = beta-catenin-lacking colon tumor cell growth suppression; HCT116 beta-catenin knockout viability, CellTiter-Glo, 60 h; hits give low values; viability, % at 10 µM; actives 1.5% (n = 140,000); AID 818;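 active means viability at or under a set limit, the compound median less 4 SD, cut at about 6% in these data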;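 further: 0% = Hyamine 1622 control at 20 µM and 100% = untreated cell control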
Active calls of the source: *; . = not tested or not shown. Most compounds without a hit are left out; they make up all but 7.1% or so of the library.

SMILES	HUVEC prolif 384	H69AR growth 86K	HCT116 PTEN-null	Lung fibro prol	Cav32 inh	bCat KO growth
CC(C)NCCCCOc1ccccc1-c1ccccc1	.	.	76	.	.	79
CC(=O)NC(c1cccs1)c1cc([N+](=O)[O-])c2cccnc2c1O (stereo not drawn)	.	.	3.8*	.	.	5.6*
Cc1[nH][nH]c(=O)c1C(c1c(C)[nH][nH]c1=O)c1cn(Cc2cccc3ccccc23)c2ccccc12	.	.	7	.	-5.1*	11
CCOC(=O)c1c(C)nc(C)c(C(=O)OCC)c1-c1ccc(Br)cc1	.	.	72	.	.	77
CCOC(=O)C1=C(CN2c3ccccc3CC2C)NC(=O)NC1c1ccccc1 (stereo not drawn)	106	76	75	83	-7.8*	80
O=C(CN(C(=O)C1CSC(=O)C1)c1ccccc1F)NCc1ccc2c(c1)OCO2 (stereo not drawn)	95	91	96	96	-3.8*	90
Cn1c(=O)c(C(=O)CSc2nncs2)c(N)n(Cc2ccccc2)c1=O	87	73	91	83	1.6	92
N#Cc1c(NCCN)nc(-c2ccco2)c2c1CCCC2	67	7.1*	6	41*	0.15	6
Cc1cc(Cl)c(S(=O)(=O)N2CCN(c3cccc(C)c3C)CC2)cc1OCC(N)=O	88	38*	68	90	-1.2	58
Cc1onc(-c2c(F)cccc2Cl)c1C(=O)NC(=S)NC1CCS(=O)(=O)C1 (stereo not drawn)	.	.	98	.	.	91
Cc1nc2ccccc2nc(C)c1=NOCc1ccccc1Cl	.	.	85	.	.	83
O=C(NN1C(=O)c2ccccc2NC1c1ccccn1)c1ccccc1 (stereo not drawn)	.	.	94	.	.	86
O=C(CSc1cccc(C(F)(F)F)c1)NC(=O)NCc1ccco1	101	100	108	99	-5.3*	99
Cc1ccccc1NC(=O)Cc1nc(-c2ccc3ccccc3c2)cs1	.	.	105	.	.	98
CCOc1cccc(C(=O)NNC(=O)CCC(=O)O)c1	.	.	102	.	.	90
CC(Nc1nc(N2CCCCC2)nc2ccccc12)c1ccccc1 (stereo not drawn)	3.6*	3.2*	4	21*	-7*	4.2*
FC(F)(F)c1cc(C(F)(F)F)c2ccc(Oc3ccccc3)nc2n1	.	.	88	.	-4.7*	95
CCc1ccc(/C=N/NC(=O)C(=O)NCCCN2CCOCC2)cc1	.	.	97	.	.	91
COc1cccc(NC(=O)NC2(C(F)(F)F)Oc3ccccc3O2)c1	98	23*	59	89	-3.1	52
CC(C)C(=O)Nc1cccc(NC(=S)NC(=O)c2ccc([N+](=O)[O-])cc2)c1	.	.	83	.	-4*	99
COc1ccccc1N1CCN(C(=O)c2ccccc2Oc2ccccc2)CC1	91	71	56	96	-4.7*	73
O=C(NC(=S)Nc1c(Cl)ccc2nsnc12)c1ccco1	.	.	91	.	.	85
CCOC(=O)c1ccc2c(c1)NC(=O)C(N1CCN(c3ccc(OC)cc3)CC1)S2 (stereo not drawn)	68	31*	67	46*	.	78
COc1ccc(CN2C(=O)c3ccccc3C2=O)cc1C(=O)OCC(=O)NC1CCCCC1	.	.	105	.	.	103
Cc1cc(NC(=O)c2ccc3c(c2)C(=O)N(C2CCCCC2)C3=O)no1	92	27*	9	79	-0.079	9
SMILES	HUVEC prolif 384	H69AR growth 86K	HCT116 PTEN-null	Lung fibro prol	Cav32 inh	bCat KO growth
COc1ccc2[nH]cc(CCN=C3SCC(=O)N3C)c2c1	82	98	101	105	0.42	100
Cc1ccc2cc(CN(Cc3ccccc3)Cc3nnnn3C3CCCC3)c(=O)[nH]c2c1	74	5.0*	15	108	.	15
Cc1cnc(C(=O)OCC(=O)Nc2oc(-c3ccccc3)c(-c3ccccc3)c2C#N)cn1	98	34*	96	71	-2.3	99
CCOc1ccc(CCNC(=O)C2CCN(c3nnc(-n4cccc4)s3)CC2)cc1	110	91	92	108	1.4	98
CC1CC(C)CN(C(=O)CSc2nc(Cc3cccs3)nc3ccccc23)C1 (stereo not drawn)	.	.	69	.	-3.6	74
COc1ccc(-c2nc(-c3ccc(NC(=O)c4ccc(Br)o4)cc3)no2)cc1OC	35	3.5*	95	63	-0.52	95
CC(C)(C)/C(O)=C(/C#N)c1nc2ccccc2[nH]1	99	83	89	94	.	88
CCN(CC)c1nc(C#N)cc(-c2ccc(OC)cc2)n1	68	32*	18	80	0.0091	15
COc1cccc(NC(=O)CSc2nc3ccccc3cc2Cc2ccccc2)c1	.	.	85	.	-4*	93
Cc1ccc(S(=O)(=O)C(C#N)c2nc3ccccc3nc2N2CC(C)OC(C)C2)cc1C (stereo not drawn)	68	34*	78	98	-4.2*	76
Cc1cc(/C=N/n2cnnc2)c(C)n1-c1ccc(OCc2ccccc2F)cc1	66	48	14	84	-1.1	11
CC1CN(S(=O)(=O)c2ccc(C(=O)Nc3ccc(S(=O)(=O)Nc4nccs4)cc3)cc2)CC(C)O1 (stereo not drawn)	.	.	95	.	.	90
O=C(O[C@H]1[C@H](Oc2ccccc2COC(=O)C2(O)C=CCCC2=O)O[C@H](CO)[C@@H](O)[C@@H]1O)c1ccccc1 (stereo partly drawn)	.	.	.	.	-4.5*	.
Cc1ccc(Sc2ncccc2COC(=O)Nc2c(C)cccc2C)cc1	.	.	71	.	-5.5*	94
C=C(C)CNC(=S)NNC(=O)CCn1c2cc(Cl)ccc2c2ccc(Cl)cc21	.	.	83	.	.	77
Cc1ccc2cc(CN(Cc3ccco3)C(=O)C3CCCCC3)c(=O)[nH]c2c1C	72	100	85	92	-1.5	81
COc1cc2c(cc1NC(=S)Nc1cccc(C(F)(F)F)c1)oc1ccccc12	45	30*	39	99	-0.46	71
Cc1c(NC(=O)c2ccc(N3CCCC3)c([N+](=O)[O-])c2)cccc1-c1nc2ccccc2s1	.	.	88	.	-4.6*	82
O=C(NNc1c2ccccc2nc2ccccc12)c1ccccc1O	.	.	43	.	.	42
CC1CCCCN1C(=O)Nc1cccc(Cl)c1 (stereo not drawn)	116	91	92	102	1	103
N#C/C(=C(/O)COC(=O)c1ccc2c(c1)OCCO2)c1nc2ccccc2[nH]1	88	93	98	.	0.66	86
Oc1ccc(-c2nc3ccccn3c2NCc2ccco2)cc1	88	82	91	107	0.11	86
N#CC(C(=O)NCCc1ccccc1)c1nc2ccccc2nc1N1CCOCC1 (stereo not drawn)	79	85	90	99	0.67	90
CC(C)COP(=O)(CNC(=O)CN1C(=O)c2ccccc2S1(=O)=O)OCC(C)C	.	.	98	.	.	100
Cc1cccc2cc(C#N)c(NCCNS(=O)(=O)c3ccc4c(c3)OCCO4)nc12	86	65	98	93	-4.2*	99
